In article PMC7141409 (Journal of biomolecular NMR, 2019):

Columns and labels:
rice = rice strain with OsIAA11 P106L; cited from earlier work
[1] = system: E3 ubiquitin ligase SCF^TIR1; settings: rice strain with OsIAA11 P106L; cited from earlier work
[2] = system: ^15N-OsIAA11^72−125 (W104-P105 peptide bond); test: Nzz-exchange: catalyzed cis-trans exchange of W104-P105; assay type: biochemical, rice
Method in brief: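 15N-labeled OsIAA11 72–125 substrate (800μM) with 16μM enzyme (LRT2 mutant or homolog) in NMR buffer (50mM KCl, 20mM KPO4, 3mM TCEP, 5mM NaN3, 0.1% protease inhibitor cocktail, pH=6.67). Protein concentrations were set by A280 using theoretical extinction coefficients. Nzz-exchange spectra were processed to give the observed cis-trans exchange rate (kexobs) of the W104-P105 bond with uncertainties.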

[3] = Succinyl-Ala-Ala-Pro-Phe-NH-Mec; cited from earlier work

B1: OsIAA11 P106L: OsIAA11 P106L mutation (directly adjacent to the W104-P105 peptide bond) (protein, UniProt Q75GK0 1-233, looked up, variant P106L)
Auxin-responsive protein IAA11: MAGLGFDETELRLGLPGAGELAARSSGKRGFAETIDLKLKLQPAAPAAVSGEEGAQEDKEDADAAAAAADEKMSMKRSASQSSVVTAEPDPDKPRAPKAQVVGWPLVRSFRKNVLAEKCKAAALVKVSMDGAPYLRKIDVAMYKSYPELSMAFQNMFTSFTIGKCGSHQQLKESNKLRDDLEYVPTYEDKDGDWMLVGDVPWEMFVESCKRLRIMKGSEAIGLAPRAVEKCKS
In the case of B1, the “Lateral root development” value (rice) is given as “no induction of lateral root development” and the “Proteasomal degradation” value [1] is given as “evades proteasomal degradation”.

B2: PPIB: petidyl-prolyl isomerase B from E. coli (Uniprot entry P23869) (protein, UniProt P23869 1-164, looked up)
Peptidyl-prolyl cis-trans …: MVTFHTNHGDIVIKTFDDKAPETVKNFLDYCREGFYNNTIFHRVINGFMIQGGGFEPGMKQKATKEPIKNEANNGLKNTRGTLAMARTQAPHSATAQFFINVVDNDFLNFSGESLQGWGYCVFAEVVDGMDVVDKIKGVATGRSGMHQDVPKEDVIIESVTVSE
For B2, the “Nzz exchange crosspeaks / activity” value ([2]; 16μM enzyme, 800μM OsIAA11^72–125) was “clear exchange crosspeaks”, the Nzz-measured kexobs ([2]; 1H-15N Nzz exchange, 16μM enzyme, 800μM OsIAA11^72–125, NMR buffer pH=6.67) was 0.37 ± 0.04 s⁻¹ and the “Activity relative to WT LRT2 on OsIAA11” value ([2]; Nzz, % of WT LRT2 activity) was 60%. The “kcat/Km relative to hCypA” value [3] was “more than an order of magnitude higher kcat/Km than hCypA”.
